Screens from PubChem BioAssay.
The list is not random: actives were taken first. Their share in the collection is about 2.9%.
iPSC survival up – enhancers of human iPSC single-cell survival; hiPSC single-cell survival, ATPlite luminescence; 100% = ROCK inhibitor wells, 0% = DMSO; survival enhancement, % at 20 µM; 360,000 compounds, 0.044% hits; AID 602274; in the data active means survival enhancement above about 18%;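 further: cells exposed to compounds for 16 hours before the ATP read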
PG9 Ab binder – binds the HIV-1 gp120 antibody PG9; TR-FRET gp120-PG9 antibody binding; inhibition, % at 6.7 µM; 360,000 compounds, 0.43% hits; in the data active means inhibition above about 8.5%
beta cell repl – induces beta-cell replication in MIN6 cells. MIN6 cells proliferation, ATPlite luminescence, 48 h; cells starved in 0.2% serum; 100% = growth in 10% serum. 330,000 compounds, 0.29% hits. proliferation, % at 10 µM;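 active means compounds whose signal lies at least 3.5 SD above the mean of all wells on their plate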
T cruzi inh – blocks replication of Trypanosoma cruzi. T. cruzi beta-gal in NIH3T3, luminescence, 90 h. inhibition, % (no concentration beside the values). 300,000 compounds, 1.4% hits. AID 1885;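 active means mean inhibition across valid replicates above about 55%, limit read from the data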;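 further: signal also drops with host cell toxicity which is not excluded here; higher percent means less beta-gal luminescence so fewer parasites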
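System: mouse NIH/3T3 fibroblasts infected with β-gal-expressing T. cruzi Tulahuen C4 / Input: NIH/3T3 cells, 5,000 per well / Buffer or medium: Low-serum DMEM with 2% FBS / Probe or stimulus: 5000 reporter trypomastigotes per well / Schedule: ≥90 h infection period, 3 h prior cell attachment / Measured by: GalScreen luminescence, 60 min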
Rev-erbA mod – Rev-erb alpha (human) modulation; AID 1259318; activity, % at 10 µM; Rev-erbα–FITC-DNA binding, fluorescence polarization, 90 min; 370,000 compounds, 0.79% hits;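 active means activity above about 14%, limit read from the data; passing the limit was not always enough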
Target sequence (P20393 whole entry, looked up): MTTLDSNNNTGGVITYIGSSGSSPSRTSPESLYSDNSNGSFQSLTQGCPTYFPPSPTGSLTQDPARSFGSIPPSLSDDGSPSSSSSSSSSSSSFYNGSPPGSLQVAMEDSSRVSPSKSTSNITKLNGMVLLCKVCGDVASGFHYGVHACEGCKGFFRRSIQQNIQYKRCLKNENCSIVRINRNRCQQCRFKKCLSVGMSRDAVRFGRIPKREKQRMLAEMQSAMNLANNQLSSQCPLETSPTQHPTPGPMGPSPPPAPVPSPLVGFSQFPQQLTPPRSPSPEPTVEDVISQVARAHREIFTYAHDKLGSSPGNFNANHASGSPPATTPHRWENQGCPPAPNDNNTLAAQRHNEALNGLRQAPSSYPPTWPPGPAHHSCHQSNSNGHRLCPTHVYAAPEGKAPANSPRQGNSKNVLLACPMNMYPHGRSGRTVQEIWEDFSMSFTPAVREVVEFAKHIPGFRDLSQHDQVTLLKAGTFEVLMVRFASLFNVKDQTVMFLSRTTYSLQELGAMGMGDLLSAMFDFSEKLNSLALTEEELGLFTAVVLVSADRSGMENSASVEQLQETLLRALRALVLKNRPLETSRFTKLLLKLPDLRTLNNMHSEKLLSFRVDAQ
TAG inh – triacylglycerol accumulation inhibition. H9c2 cells, Nile Red lipid (TAG) fluorescence; cells loaded with 200 µM oleic acid. inhibition, % at 12.5 µM. 230,000 compounds, 0.66% hits. AID 651582;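 active means pattern-corrected inhibition of lipid staining of at least 50% with the nuclear-stain viability signal not falling by more than 50%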
NR1D1 mod conf – Rev-erb alpha (human) modulation, hit confirmation; shares compounds with Rev-erbA mod; Rev-erb alpha FITC-DNA binding, fluorescence polarization, 90 min; activation, % at 25 µM; 3,000 compounds, 61% hits; AID 1259319;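 active means activation at or above a set limit, or at least 3 SD above the negative control mean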
RORg counter – affects RORgamma DNA binding in a Rev-erb alpha counter-screen; shares compounds with Rev-erbA mod; purified RORgamma protein-FITC-DNA binding, fluorescence polarization; IC50, µM; 910 compounds, 8% hits;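 active means Compounds whose fitted half-maximal concentration for disrupting protein-DNA binding is below 10 micromolar; the record names Rev-erb in its text, so the target is in doubt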
Large screens that a line does not name were inactive (follow-up assays come after a bar, where shown).

O=C1OCc2ccc(NC(=O)c3c(F)cccc3Cl)cc21	none
COc1ccccc1NC(=O)c1cnc(SCC(=O)NCCc2ccccc2)n(C)c1=O	Rev-erbA mod 13.8 | NR1D1 mod conf 31.9 | RORg counter inactive
CCn1c(/C=C/c2c(C)[nH]c3ccccc23)nc2ccccc2c1=O	Rev-erbA mod 59 (no result: TAG inh) | NR1D1 mod conf 29
O=c1oc2c3c4c(cc2c(C(F)(F)F)c1CCN1CCOCC1)CCCN4CCC3	Rev-erbA mod 52 | NR1D1 mod conf 63 | RORg counter inactive
CCc1ccc(NC(=O)c2ccc3ncsc3c2)cc1	none (no result: iPSC survival up, PG9 Ab binder, beta cell repl, Rev-erbA mod, TAG inh)
CCCNC(=O)c1cc(-c2ccccc2)c(N2CCCCC2)s1	Rev-erbA mod 93 (no result: TAG inh) | NR1D1 mod conf 27
CCCCNC(=O)C(NC(=O)c1ccc(C)cc1)C(=O)c1ccccc1 (stereo unspecified)	none (no result: iPSC survival up, beta cell repl, T cruzi inh, TAG inh)
CC(C)C[C@@H](CO)N1CCNCCC1=O	none
COc1ccc(Cc2nnc(NC(=O)c3ccc(OC)c(OC)c3)s2)cc1	none
COc1ccc2c(-c3ccccc3)cc(=O)[nH]c2c1	none (no result: TAG inh)
Cc1nc(N2CCN(c3ccccn3)CC2)c2c(C)c(C(=O)Nc3c(F)cc(F)cc3Br)sc2n1	Rev-erbA mod 46 (no result: TAG inh) | NR1D1 mod conf inactive
Cc1c(C(=O)Nc2ccc(Br)cc2)cnn1C	none (no result: TAG inh)
O=C(/C=C/c1ccccc1)NNC(=O)c1cccc(Cl)c1	none (no result: TAG inh)
O=C(NCc1ccc2c(c1)OCO2)C1CCC(CNS(=O)(=O)c2cccc3nsnc23)CC1 (stereo unspecified)	Rev-erbA mod 34 | NR1D1 mod conf 28 | RORg counter inactive
O=C(NCCN1CCOCC1)c1cccc2c1C(=O)c1ccc(N3CCCC3)cc1S2(=O)=O	none (no result: T cruzi inh)
CN(Cc1ccccc1)Cc1nc2c(c(=O)n(C)c(=O)n2C)n1Cc1ccccc1Cl	Rev-erbA mod 31 | NR1D1 mod conf 50
COc1ccc(CCn2c(C)nc3c(c(=O)c4ccccc4n3C)c2=O)cc1	none
Cc1ccc2nc(SCc3ccccc3)c(C=O)c(=O)n2c1	Rev-erbA mod 42.1 (no result: TAG inh) | NR1D1 mod conf 30.4
O=C(O)c1cccc(-c2ccc(/C=N/Nc3ccc([N+](=O)[O-])cc3)o2)c1	none
COc1cccc(-c2cc3nc(-c4ccccc4)cc(N4CCN(C(=O)c5ccoc5)CC4)n3n2)c1	none (no result: beta cell repl, T cruzi inh)
COC(=O)c1cc(C#N)c(NCc2ccc(Cl)cc2Cl)nc1C	Rev-erbA mod 24 | NR1D1 mod conf inactive
CC(=O)NCCNc1nc2c(-c3ccccc3)nnn2c2ccccc12	none (no result: TAG inh)
COc1ccc(C(=O)Nc2ccc3[nH]c(-c4cccc(OC)c4)cc(=O)c3c2)cc1	Rev-erbA mod 51 (no result: TAG inh) | NR1D1 mod conf inactive
CCN(CC)S(=O)(=O)c1ccc(OC)c(NC(=O)C(C)Oc2ccc3c(C)cc(=O)oc3c2)c1 (stereo unspecified)	none (no result: TAG inh)
CN(C)c1ccc(/C=C2/C=C(c3ccc4c(c3)CCCC4)OC2=O)cc1	Rev-erbA mod 25 | NR1D1 mod conf inactive
O=C(NO)c1ccc(OC(F)F)cc1	none (no result: TAG inh)
COCCCN1C(=O)C(CC(=O)NC2CC2)CC(C(=O)N(C(C)C)C(C)C)=C1C (stereo unspecified)	none (no result: beta cell repl, T cruzi inh, TAG inh)
CCOC(=O)N1CCN(c2c(NCCc3ccc(OC)c(OC)c3)c(=O)c2=O)CC1	none
Cc1c(NC(=O)c2cccc(NC(=O)COc3ccccc3C#N)c2)c(=O)n(-c2ccccc2)n1C	none (no result: T cruzi inh)
COc1ccc2c(c1)c1ccccc1n2C	none
Cc1ccc(-c2nc(NC(=O)c3ccc(S(=O)(=O)N(CCC#N)CCC#N)cc3)sc2-c2ccccc2)cc1	T cruzi inh 56.2, Rev-erbA mod 25.6 (no result: TAG inh) | NR1D1 mod conf 17.9
O=C(COc1ccc2ccccc2c1)NNC(=O)Cc1ccccc1	Rev-erbA mod 35 (no result: beta cell repl, TAG inh) | NR1D1 mod conf 29
CCCC(=O)NC(c1cccs1)c1cc([N+](=O)[O-])c2cccnc2c1O (stereo unspecified)	none (no result: beta cell repl, TAG inh)
CCOc1ccc(-c2cc(C(=O)OC)nc3c2c(=O)n(C)c(=O)n3C)cc1	Rev-erbA mod 38.9 | NR1D1 mod conf inactive
O=C(NC1=C(Nc2ccc(Cl)cc2)C(=O)c2ccccc2C1=O)c1ccccc1	none (no result: TAG inh)
CCOCCn1ccc2c(OCC(=O)Nc3cc(OC)ccc3OC)cccc2c1=O	none
Cc1nc(C)c(-c2ccc(SCC(=O)Nc3cccc(Cl)c3C)nn2)s1	Rev-erbA mod 16.5 | NR1D1 mod conf inactive
Cc1cc2oc(=O)cc(-c3ccccc3)c2c(C)c1-c1ccc(O)cc1	Rev-erbA mod 17 (no result: beta cell repl, T cruzi inh) | NR1D1 mod conf inactive
CCCCC(C(=O)NC1CCCC1)N(Cc1ccccc1)C(=O)c1snc(C(N)=O)c1N (stereo unspecified)	Rev-erbA mod 22 (no result: TAG inh) | NR1D1 mod conf inactive
COc1ccc(-c2nnc(NC(=O)Cc3ccccc3)s2)c(OC)c1	Rev-erbA mod 41 | NR1D1 mod conf 19
Cc1coc(NC(=O)CSc2nc(-c3ccc(Cl)cc3)cc(C(F)(F)F)c2C#N)n1	Rev-erbA mod 78 | NR1D1 mod conf 66 | RORg counter inactive
COc1ccc(S(=O)(=O)N2CCCCCC2)cc1C(=O)Nc1ccc(C)cn1	Rev-erbA mod 101 | NR1D1 mod conf 30 | RORg counter 0.79
O=C(CSc1nc(C2CC2)nc2sc3c(c12)CCCC3)NCc1ccco1	Rev-erbA mod 27 (no result: TAG inh) | NR1D1 mod conf inactive
CC1CCCC(NC(=O)CSC2=Nc3ccccc3C3CC=NN23)C1C (stereo unspecified)	Rev-erbA mod 17 (no result: T cruzi inh) | NR1D1 mod conf inactive
COC(=O)[C@@]12CCCCN1[C@H](c1ccc(-c3cc(C(C)=O)cs3)cc1)[C@H]1C(=O)N(C)C(=O)[C@H]12	Rev-erbA mod 30 | NR1D1 mod conf 22
COc1cc(C(=O)Nc2nc3ccc(S(C)(=O)=O)cc3s2)cc(OC)c1C	Rev-erbA mod 21 | NR1D1 mod conf inactive
O=C(CSc1ncnc2c(-c3ccc(Cl)cc3)nsc12)c1ccccc1	Rev-erbA mod 34 (no result: TAG inh) | NR1D1 mod conf 19
CCn1cc(C(=O)Nc2ccc(Oc3cccnc3)cc2)c2ccccc21	none (no result: iPSC survival up, beta cell repl, T cruzi inh, TAG inh)
Cc1ccc(SCc2cn3ccccc3n2)cc1	none
